Legend:
[1] = target: Nitric oxide synthase, inducible (Homo sapiens, UniProt P35228); assay: Inhibition of human inducible nitric oxide synthase
Nitric oxide synthase 1 [2] = target: T1, Nitric oxide synthase 1 (Homo sapiens, UniProt P29475); assay: Inhibition of human neuronal Nitric Oxide Synthase
Nitric oxide synthase 3 [3] = target: T2, Nitric oxide synthase 3 (Homo sapiens, UniProt P29474); assay: Inhibition of human endothelial Nitric Oxide Synthase
T2 sequence (P29474 whole entry): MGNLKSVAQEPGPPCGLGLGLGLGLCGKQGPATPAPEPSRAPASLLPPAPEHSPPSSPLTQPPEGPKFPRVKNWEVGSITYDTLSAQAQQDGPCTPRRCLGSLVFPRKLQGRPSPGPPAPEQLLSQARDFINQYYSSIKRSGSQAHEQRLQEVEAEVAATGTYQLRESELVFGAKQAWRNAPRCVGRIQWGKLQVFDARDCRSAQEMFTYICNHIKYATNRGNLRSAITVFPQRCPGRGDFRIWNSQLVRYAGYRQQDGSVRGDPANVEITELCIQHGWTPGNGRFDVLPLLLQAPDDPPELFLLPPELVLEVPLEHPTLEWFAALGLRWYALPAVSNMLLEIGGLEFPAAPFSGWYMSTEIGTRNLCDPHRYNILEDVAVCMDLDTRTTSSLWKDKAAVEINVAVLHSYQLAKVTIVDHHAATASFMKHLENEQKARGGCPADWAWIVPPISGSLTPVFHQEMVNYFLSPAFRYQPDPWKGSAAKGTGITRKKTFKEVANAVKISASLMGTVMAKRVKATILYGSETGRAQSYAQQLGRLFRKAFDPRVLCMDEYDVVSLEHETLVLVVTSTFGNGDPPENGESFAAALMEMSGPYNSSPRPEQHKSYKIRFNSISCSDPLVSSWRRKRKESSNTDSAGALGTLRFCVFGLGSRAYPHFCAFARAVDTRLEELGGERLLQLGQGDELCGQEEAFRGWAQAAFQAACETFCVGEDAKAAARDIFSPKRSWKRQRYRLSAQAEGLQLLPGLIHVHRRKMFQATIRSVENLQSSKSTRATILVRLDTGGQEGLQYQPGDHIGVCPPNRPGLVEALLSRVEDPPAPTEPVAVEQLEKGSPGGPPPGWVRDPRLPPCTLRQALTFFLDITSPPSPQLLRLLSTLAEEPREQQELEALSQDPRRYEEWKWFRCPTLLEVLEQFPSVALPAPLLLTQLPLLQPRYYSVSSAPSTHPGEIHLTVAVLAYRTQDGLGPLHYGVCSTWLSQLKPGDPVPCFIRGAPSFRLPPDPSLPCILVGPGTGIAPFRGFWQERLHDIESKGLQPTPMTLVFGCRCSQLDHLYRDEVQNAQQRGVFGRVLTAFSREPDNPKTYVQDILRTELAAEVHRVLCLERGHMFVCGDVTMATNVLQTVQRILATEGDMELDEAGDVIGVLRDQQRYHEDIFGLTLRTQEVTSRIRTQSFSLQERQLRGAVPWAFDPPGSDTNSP

[4] = target: Nitric oxide synthase (inducible and endothelial) (Homo sapiens) (UniProt P35228+P29474); assay: Ratio of Endothelial Nitric Oxide Synthase to Inducible nitric oxide synthase; assay type: protein assay
[5] = target: Nitric oxide sythases; iNOS & nNOS (Homo sapiens) (UniProt P29475+P35228); assay: Ratio of binding to Neuronal nitric oxide synthase and Inducible nitric oxide synthase; assay type: protein assay
Nitric oxide synthase 1 [6] = target: T1, Nitric oxide synthase 1; assay: Concentration required for inhibition of neuronal Nitric Oxide Synthase in human
Outline: (§1)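 Recombinant human NOS enzymes (endothelial or neuronal isoform) were tested in an oxyhaemoglobin assay. Readings were taken 15–30 min after inhibitor addition so that time-dependent inhibition could develop, and IC50 values were derived from those readings.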

Nitric oxide synthase 3 [7] = target: T2, Nitric oxide synthase 3; assay: Concentration required for inhibition of endothelial Nitric Oxide Synthase in human; outline: as §1

Sequence of Nitric oxide synthase, inducible (P35228 whole entry): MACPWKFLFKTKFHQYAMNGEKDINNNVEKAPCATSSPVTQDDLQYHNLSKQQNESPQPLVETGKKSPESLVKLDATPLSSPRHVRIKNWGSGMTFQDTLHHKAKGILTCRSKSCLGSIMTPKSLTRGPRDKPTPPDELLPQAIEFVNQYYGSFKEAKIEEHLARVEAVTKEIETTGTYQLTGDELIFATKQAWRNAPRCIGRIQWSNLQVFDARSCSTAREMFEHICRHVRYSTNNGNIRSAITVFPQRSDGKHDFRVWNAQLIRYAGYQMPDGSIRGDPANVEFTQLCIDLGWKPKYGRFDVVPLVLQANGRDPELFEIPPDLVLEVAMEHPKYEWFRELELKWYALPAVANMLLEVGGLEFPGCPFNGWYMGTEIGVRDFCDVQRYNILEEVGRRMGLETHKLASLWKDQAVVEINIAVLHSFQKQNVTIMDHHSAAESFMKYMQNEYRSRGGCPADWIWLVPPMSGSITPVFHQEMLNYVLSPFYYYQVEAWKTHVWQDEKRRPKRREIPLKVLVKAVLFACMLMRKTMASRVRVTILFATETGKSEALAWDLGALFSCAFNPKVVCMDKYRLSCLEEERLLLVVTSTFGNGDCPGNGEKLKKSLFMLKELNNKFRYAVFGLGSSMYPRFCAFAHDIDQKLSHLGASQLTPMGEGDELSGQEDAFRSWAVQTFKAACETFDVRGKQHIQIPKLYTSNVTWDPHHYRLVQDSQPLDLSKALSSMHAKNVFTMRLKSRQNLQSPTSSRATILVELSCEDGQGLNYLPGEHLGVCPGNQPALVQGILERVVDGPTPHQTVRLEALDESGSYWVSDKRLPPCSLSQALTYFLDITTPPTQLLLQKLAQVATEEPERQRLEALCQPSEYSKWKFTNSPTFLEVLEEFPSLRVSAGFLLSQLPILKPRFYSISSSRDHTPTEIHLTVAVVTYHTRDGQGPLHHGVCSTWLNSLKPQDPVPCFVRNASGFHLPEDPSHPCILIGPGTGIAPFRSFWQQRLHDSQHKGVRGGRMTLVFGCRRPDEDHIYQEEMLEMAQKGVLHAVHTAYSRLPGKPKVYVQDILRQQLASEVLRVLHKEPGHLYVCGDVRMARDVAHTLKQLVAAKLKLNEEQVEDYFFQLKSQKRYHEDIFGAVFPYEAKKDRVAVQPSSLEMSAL
T1 sequence (P29475 whole entry): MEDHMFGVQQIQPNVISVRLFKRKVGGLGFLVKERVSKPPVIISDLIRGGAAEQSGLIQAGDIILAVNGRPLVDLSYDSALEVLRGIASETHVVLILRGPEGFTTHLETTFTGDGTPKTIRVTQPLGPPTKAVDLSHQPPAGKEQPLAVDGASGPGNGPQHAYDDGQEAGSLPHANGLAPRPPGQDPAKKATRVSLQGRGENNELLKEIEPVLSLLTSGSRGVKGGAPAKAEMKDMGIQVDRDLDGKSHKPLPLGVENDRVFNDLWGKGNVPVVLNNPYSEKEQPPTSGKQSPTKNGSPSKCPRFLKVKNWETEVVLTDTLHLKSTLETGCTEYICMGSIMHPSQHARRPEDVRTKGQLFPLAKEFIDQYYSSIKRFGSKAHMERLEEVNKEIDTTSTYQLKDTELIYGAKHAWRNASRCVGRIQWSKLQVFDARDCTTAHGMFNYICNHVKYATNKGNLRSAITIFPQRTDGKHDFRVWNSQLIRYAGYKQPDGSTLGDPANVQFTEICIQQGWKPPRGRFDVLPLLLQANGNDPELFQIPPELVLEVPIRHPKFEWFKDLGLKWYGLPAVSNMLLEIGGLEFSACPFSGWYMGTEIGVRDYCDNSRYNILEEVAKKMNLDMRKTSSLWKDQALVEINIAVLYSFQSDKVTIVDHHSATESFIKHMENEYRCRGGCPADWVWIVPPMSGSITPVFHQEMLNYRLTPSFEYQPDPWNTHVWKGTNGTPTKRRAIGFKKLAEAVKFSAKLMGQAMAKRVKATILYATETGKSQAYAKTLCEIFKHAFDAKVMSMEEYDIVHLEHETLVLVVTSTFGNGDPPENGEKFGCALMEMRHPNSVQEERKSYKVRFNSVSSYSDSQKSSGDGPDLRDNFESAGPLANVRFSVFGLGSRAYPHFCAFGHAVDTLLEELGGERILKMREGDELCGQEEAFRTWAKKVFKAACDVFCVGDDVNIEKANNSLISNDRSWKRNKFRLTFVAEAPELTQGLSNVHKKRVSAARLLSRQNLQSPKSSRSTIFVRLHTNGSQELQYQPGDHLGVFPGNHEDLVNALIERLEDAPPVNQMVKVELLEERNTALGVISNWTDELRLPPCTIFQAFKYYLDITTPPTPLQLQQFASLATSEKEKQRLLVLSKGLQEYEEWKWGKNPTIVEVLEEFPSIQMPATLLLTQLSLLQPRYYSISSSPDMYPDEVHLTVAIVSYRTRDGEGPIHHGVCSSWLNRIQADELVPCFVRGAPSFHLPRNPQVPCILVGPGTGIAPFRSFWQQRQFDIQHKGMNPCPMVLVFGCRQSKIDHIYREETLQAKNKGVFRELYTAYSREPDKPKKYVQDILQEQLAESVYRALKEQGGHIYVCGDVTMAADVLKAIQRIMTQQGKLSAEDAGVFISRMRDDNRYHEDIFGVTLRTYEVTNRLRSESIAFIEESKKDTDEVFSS
Sequence of Nitric oxide sythases; iNOS & nNOS (Homo sapiens) (P29475 whole entry, looked up): as the sequence (P29475 whole entry) above
Sequence of Nitric oxide sythases; iNOS & nNOS (Homo sapiens) (P35228 whole entry, looked up): as the sequence (P35228 whole entry) above

## CC(=N)NCCCS(=O)(=O)C[C@H](N)C(=O)O
[1]
  IC50: > 100 µM
Nitric oxide synthase 1 [2]
  IC50: > 100 µM
Nitric oxide synthase 3 [3]
  IC50: > 100 µM

## CC(=N)NCCCC[C@@H](N)C(=O)O
[4]
  Ratio: 49
[1]
  IC50: 1.6 µM
Nitric oxide synthase 1 [2]
  IC50: 37 µM
[5]
  Ratio: 23
Nitric oxide synthase 3 [3]
  IC50: 78 µM

## CC(=N)NCCSC[C@H](N)C(=O)O
[4]
  Ratio: > 18
[1]
  IC50: 5.4 µM
Nitric oxide synthase 1 [2]
  IC50: 53 µM
[5]
  Ratio: 10
Nitric oxide synthase 3 [3]
  IC50: > 100 µM

## CC(=N)NCC[S+]([O-])C[C@@H](N)C(=O)O (stereo not given in full)
[4]
  Ratio: 19
[1]
  IC50: 8 µM
Nitric oxide synthase 1 [2]
  IC50: 68 µM
[5]
  Ratio: 9
Nitric oxide synthase 3 [3]
  IC50: 155 µM

## CC(=N)NCCCSC[C@H](N)C(=O)O
[1]
  IC50: 62 µM
Nitric oxide synthase 1 [2]
  IC50: > 100 µM
Nitric oxide synthase 3 [3]
  IC50: > 100 µM

## CC(=N)NCCS(=O)(=O)CCC(N)C(=O)O (stereo not given)
[1]
  IC50: > 100 µM
Nitric oxide synthase 1 [6]
  IC50: > 100 µM
Nitric oxide synthase 3 [3]
  IC50: > 100 µM

## CC(=N)NCCCCCC(N)C(=O)O (stereo not given)
[4]
  Ratio: > 5
[1]
  IC50: 20 µM
Nitric oxide synthase 1 [2]
  IC50: > 100 µM
[5]
  Ratio: > 5
Nitric oxide synthase 3 [3]
  IC50: > 100 µM

## CC(=N)NCCSC[C@@H](N)C(=O)O
Nitric oxide synthase 3 [7]
  IC50: 40 µM
[4]
  Ratio: 57
[1]
  IC50: 0.7 µM
Nitric oxide synthase 1 [2]
  IC50: 13.2 µM
[5]
  Ratio: 19

## CC(=N)NCCOCCC(N)C(=O)O (stereo not given)
[4]
  Ratio: 51
[1]
  IC50: 1.4 µM
Nitric oxide synthase 1 [2]
  IC50: 6 µM
[5]
  Ratio: 5
Nitric oxide synthase 3 [3]
  IC50: 72 µM

## CC(=N)NCCOC[C@H](N)C(=O)O
[4]
  Ratio: 11
[1]
  IC50: 1.2 µM
Nitric oxide synthase 1 [2]
  IC50: 11.6 µM
[5]
  Ratio: 10
Nitric oxide synthase 3 [3]
  IC50: 13 µM

## CC(=N)NCCSCC[C@@H](N)C(=O)O
[4]
  Ratio: > 17
[1]
  IC50: 5.9 µM
Nitric oxide synthase 1 [2]
  IC50: > 100 µM
[5]
  Ratio: > 17
Nitric oxide synthase 3 [3]
  IC50: > 100 µM

## CC(=N)NCC[S+]([O-])CCC(N)C(=O)O (stereo not given)
[1]
  IC50: > 100 µM
Nitric oxide synthase 1 [2]
  IC50: > 100 µM
Nitric oxide synthase 3 [3]
  IC50: > 100 µM

## CC(=N)NCCCOC[C@H](N)C(=O)O
[1]
  IC50: > 100 µM
Nitric oxide synthase 1 [2]
  IC50: > 100 µM
Nitric oxide synthase 3 [3]
  IC50: > 100 µM

## CC(=N)NCCS(=O)(=O)C[C@@H](N)C(=O)O
[4]
  Ratio: > 125
[1]
  IC50: 8 µM
Nitric oxide synthase 1 [2]
  IC50: 630 µM
[5]
  Ratio: 78
Nitric oxide synthase 3 [3]
  IC50: > 1000 µM

## CC(=N)NCCSCC[C@H](N)C(=O)O [GW-274150]
[4]
  Ratio: 333
[1]
  IC50: 1.4 µM
Nitric oxide synthase 1 [2]
  IC50: 145 µM
[5]
  Ratio: 104
Nitric oxide synthase 3 [3]
  IC50: 466 µM

From ChEMBL document CHEMBL1133154, “Inhibition of inducible nitric oxide synthase by acetamidine derivatives of hetero-substituted lysine and homolysine” (Bioorg Med Chem Lett, 2000)
